Tests used:
Type in all cases: cell-based
[1] = molecular target: T1, Peroxisome proliferator-activated receptor alpha (Homo sapiens, UniProt Q07869); test: Transactivation of human PPARalpha expressed in monkey CV-1 cells coexpressing TK-PPRE-Luc after 24 hrs by luciferase reporter gene assay
T1 sequence (Q07869 whole entry): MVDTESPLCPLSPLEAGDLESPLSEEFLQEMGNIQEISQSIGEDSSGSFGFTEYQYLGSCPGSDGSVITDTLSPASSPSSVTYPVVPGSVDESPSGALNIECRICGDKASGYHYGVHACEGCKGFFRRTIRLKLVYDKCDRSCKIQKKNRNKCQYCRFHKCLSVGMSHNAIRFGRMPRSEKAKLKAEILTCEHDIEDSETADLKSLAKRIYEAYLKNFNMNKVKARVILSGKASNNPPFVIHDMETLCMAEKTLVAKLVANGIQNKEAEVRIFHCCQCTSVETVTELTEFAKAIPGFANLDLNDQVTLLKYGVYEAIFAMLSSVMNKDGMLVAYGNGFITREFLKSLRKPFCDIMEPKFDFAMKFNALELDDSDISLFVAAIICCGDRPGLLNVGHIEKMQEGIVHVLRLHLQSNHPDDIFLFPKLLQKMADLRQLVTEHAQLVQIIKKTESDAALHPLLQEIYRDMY

[2] = molecular target: T2, Peroxisome proliferator-activated receptor delta (Homo sapiens, UniProt Q03181); test: Transactivation of human PPARdelta expressed in monkey CV-1 cells coexpressing TK-PPRE-Luc after 24 hrs by luciferase reporter gene assay
T2 sequence (Q03181 whole entry): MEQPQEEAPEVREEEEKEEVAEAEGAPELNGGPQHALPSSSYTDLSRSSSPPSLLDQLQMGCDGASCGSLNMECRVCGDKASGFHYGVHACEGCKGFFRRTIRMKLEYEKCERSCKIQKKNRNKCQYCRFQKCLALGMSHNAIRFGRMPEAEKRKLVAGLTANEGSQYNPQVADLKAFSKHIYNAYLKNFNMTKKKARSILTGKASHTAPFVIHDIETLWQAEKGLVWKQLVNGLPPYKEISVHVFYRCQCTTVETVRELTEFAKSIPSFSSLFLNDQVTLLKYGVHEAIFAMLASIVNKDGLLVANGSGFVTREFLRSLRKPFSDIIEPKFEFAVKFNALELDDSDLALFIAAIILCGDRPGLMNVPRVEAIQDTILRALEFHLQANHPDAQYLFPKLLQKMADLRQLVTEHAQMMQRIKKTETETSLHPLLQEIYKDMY
Procedure, shortened: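 Agonist activity tested in transiently transfected CV-1 cells by reporter assay. EC50 is the molar concentration giving 50% of the maximal reporter activity.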

[3] = molecular target: T3, Peroxisome proliferator-activated receptor gamma (Homo sapiens, UniProt P37231); test: Transactivation of human PPARgamma expressed in monkey CV-1 cells coexpressing TK-PPRE-Luc after 24 hrs by luciferase reporter gene assay
T3 sequence (P37231 whole entry): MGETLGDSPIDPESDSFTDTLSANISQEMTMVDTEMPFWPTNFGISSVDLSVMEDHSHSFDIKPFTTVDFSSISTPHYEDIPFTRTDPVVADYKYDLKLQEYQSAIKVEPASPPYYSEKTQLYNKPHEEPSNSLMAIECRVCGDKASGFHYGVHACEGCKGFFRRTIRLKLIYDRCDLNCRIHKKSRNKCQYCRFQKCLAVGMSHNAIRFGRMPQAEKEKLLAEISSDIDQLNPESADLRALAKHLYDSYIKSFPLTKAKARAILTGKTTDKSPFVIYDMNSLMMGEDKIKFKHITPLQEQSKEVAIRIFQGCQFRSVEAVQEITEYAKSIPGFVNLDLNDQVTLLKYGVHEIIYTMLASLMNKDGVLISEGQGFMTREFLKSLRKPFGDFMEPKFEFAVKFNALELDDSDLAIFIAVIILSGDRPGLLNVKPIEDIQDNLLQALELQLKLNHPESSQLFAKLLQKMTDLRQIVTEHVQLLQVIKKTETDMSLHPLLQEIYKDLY

EC50 [1] | EC50 [2] | EC50 [3] | SMILES
> 10000 nM | 86 nM | > 10000 nM | Cc1cc(SC(Cc2cc(F)c(F)c(F)c2)c2ccc(-c3ccccc3)cc2)ccc1OCC(=O)O (centres undefined)
> 10000 nM | 18 nM | > 10000 nM | Cc1cc(SC(Cc2ccccc2)c2ccc(-c3cccc(C(F)(F)F)c3)cc2)ccc1OCC(=O)O (centres undefined)
– | 6.1 nM | – | Cc1cc(S[C@@H](Cc2ccccc2)c2ccc(-c3ccc(C(F)(F)F)cc3)cc2)ccc1OCC(=O)O
> 10000 nM | 10 nM | > 10000 nM | Cc1cc(SC(Cc2cc(C(F)(F)F)ccc2F)c2ccc(-c3ccccc3)cc2)ccc1OCC(=O)O (centres undefined)
> 10000 nM | 4.5 nM | > 10000 nM | Cc1cc(SC(Cc2ccccc2)c2ccc(-c3cc(F)c(F)c(F)c3)cc2)ccc1OCC(=O)O (centres undefined)
– | 0.7 nM | – | Cc1cc(S[C@H](Cc2ccccc2)c2ccc(-c3ccc(C(F)(F)F)cc3)cc2)ccc1OCC(=O)O

The next lines start with the compound.

SMILES | EC50 [1] | EC50 [2] | EC50 [3]
Cc1cc(SC(Cc2cc(Cl)ccc2F)c2ccc(-c3ccccc3)cc2)ccc1OCC(=O)O (centres undefined) | > 10000 nM | 26 nM | > 10000 nM
Cc1cc(SC(Cc2cc(F)c(F)c(F)c2)c2ccc(-c3ccc(C(F)(F)F)cc3)nc2)ccc1OCC(=O)O (centres undefined) | > 10000 nM | 56 nM | > 10000 nM
Cc1cc(SC(Cc2cc(F)ccc2F)c2ccc(-c3cc(F)c(F)c(F)c3)cc2)ccc1OCC(=O)O (centres undefined) | > 10000 nM | 6.3 nM | > 10000 nM
Cc1cc(SC(Cc2cc(Cl)ccc2F)c2ccc(-c3cccc(C(F)(F)F)c3)cc2)ccc1OCC(=O)O (centres undefined) | > 10000 nM | 5.3 nM | > 10000 nM
Cc1cc(SC(Cc2cc(F)ccc2F)c2ccc(-c3cccc(C(F)(F)F)c3)cc2)ccc1OCC(=O)O (centres undefined) | > 10000 nM | 9.1 nM | > 10000 nM

From ChEMBL document CHEMBL4229483, “Synthesis and evaluation of an orally available "Y"-shaped biaryl peroxisome proliferator-activated receptor δ agonist” (Bioorg Med Chem, 2018)
